Laboratory results as given in ChEMBL document CHEMBL1145530, “Synthesis and evaluation of isosteres of N-methyl indolo[3,2-b]-quinoline (cryptolepine) as new antiinfective agents” (Bioorg Med Chem, 2007).
In brackets after ≈: the same amount, converted by molar mass. Activity calls are given as the source filed them. The calls are words filed in the database; no cut-off is given here.

What was measured:
[1] = tested on: Mycobacterium intracellulare; experiment: Antibacterial activity against Mycobacterium intracellular ATCC 23068; format: functional, organism-based
Summary of the method: (§1)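 Broth microdilution following modified NCCLS methods, Franzblau variant for M. intracellulare. DMSO samples serially diluted in saline and tested in duplicate. Inoculum set by 0.5 McFarland. Media: C. albicans SDB or RPMI 1640; C. neoformans SDB; A. fumigatus YM broth (MIC) or RPMI-1640 + 5% Alamar Blue (IC50); M. intracellulare 7H9/OADC + 5% Alamar Blue. Top final concentration 20 µg/mL.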

Plasmodium falciparum [2] = experiment: Anti-infective activity against Plasmodium falciparum W2 in erythrocytes; format: functional, organism-based
Cryptococcus neoformans = experiment: Antifungal activity against Cryptococcus neoformans ATCC 90113; format: functional, organism-based; summary of the method: as §1
[3] = Anti-infective activity against Plasmodium falciparum D6 infected red blood cells; format: functional
Aspergillus fumigatus = experiment: Antifungal activity against Aspergillus fumigatus ATCC 90906; format: functional, organism-based; conditions: for MIC: in the assay text read “Antifungal” for “Antibacterial”; summary of the method: as §1
Leishmania donovani = experiment: Antileishmanial activity against Leishmania donovani promastigotes; format: functional, organism-based
Summary of the method: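 L. donovani promastigotes from a 3-day culture in RPMI 1640 with 10% FCS, diluted to 5×10^5/mL. Drug dilutions made directly in the cell suspension. 48 h at 26 °C. Growth measured by Alamar Blue fluorescence at 544/590 nm. IC50 and IC90 from percent growth versus concentration.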

Candida albicans = experiment: Antifungal activity against Candida albicans ATCC 90028; format: functional; summary of the method: as §1
Vero = experiment: Cytotoxicity against Vero cells; format: cell-based; conditions: Chlorocebus sabaeus
Summary of the method: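 VERO monkey kidney […] seeded at 25,000 cells/well and grown 24 h, then exposed to compound for 48 h, highest concentration 23.8 µg/ml. Viability by neutral red uptake. IC50 from growth-inhibition curves. DMSO as vehicle control.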

Plasmodium falciparum [4] = experiment: Anti-infective activity against Plasmodium falciparum D6 infected red blood cells up to 4.76 ug/mL; format: functional
Plasmodium falciparum [5] = experiment: Anti-infective activity against Plasmodium falciparum W2 in erythrocytes up to 4.76 ug/mL; format: functional, organism-based

Row | SMILES | IC50 [1] | IC50 (Plasmodium falciparum [2]) | MIC (Cryptococcus neoformans) | IC50 [3] | MIC (Aspergillus fumigatus) | IC50 (Leishmania donovani) | MIC (Candida albicans) | IC50 (Aspergillus fumigatus) | IC50 (Cryptococcus neoformans) | IC50 (Vero) | Activity (Plasmodium falciparum [4]) | Activity (Plasmodium falciparum [5])
1 | CN(C)c1ccc2sc3ccc[n+](C)c3c2c1 | 15 mg/L | 0.2 mg/L | > 20 mg/L | 0.18 mg/L | > 20 mg/L | 3 mg/L | > 20 mg/L | – | – | > 23.8 mg/L | – | –
2 | C[n+]1c2ccccc2cc2sc3ccccc3c21.O=S(=O)([O-])C(F)(F)F | 15 mg/L | 0.3 mg/L | > 20 mg/L | 0.34 mg/L | – | 0.27 mg/L | 10 mg/L | 6.5 mg/L | – | > 23.8 mg/L | – | –
3 | C[n+]1cccc2sc3ccccc3c21.[I-] | > 20 mg/L | 1.2 mg/L | > 20 mg/L | 1.5 mg/L | > 20 mg/L | – | > 20 mg/L | – | – | > 23.8 mg/L | – | –
4 | O=C(O)c1cn(C2CC2)c2cc(N3CCNCC3)c(F)cc2c1=O [CIPROFLOXACIN] | 0.35 mg/L (≈ 1.06 µM) | – | – | – | – | – | – | – | – | – | – | –
5 | C[n+]1c2ccc(C(N)=O)cc2cc2sc3ccccc3c21.[I-] | > 20 mg/L | – | > 20 mg/L | – | > 20 mg/L | 40 mg/L | > 20 mg/L | – | – | > 23.8 mg/L | inactive | inactive
6 | C[n+]1c2ccccc2cc2sc3ccccc3c21.[I-] | > 20 mg/L | 2 mg/L | – | 1.6 mg/L | > 20 mg/L | 0.35 mg/L | – | – | – | > 23.8 mg/L | – | –
7 | C[n+]1c2ccc(C(=O)O)cc2cc2sc3ccccc3c21.[I-] | 20 mg/L | 4.5 mg/L | > 20 mg/L | – | 10 mg/L | 0.39 mg/L | > 20 mg/L | – | – | 7 mg/L | inactive | –
8 | C[n+]1c2ccccc2cc2oc3ccccc3c21.[I-] | > 20 mg/L | 0.28 mg/L | > 20 mg/L | 0.28 mg/L | – | 2.2 mg/L | > 20 mg/L | 15 mg/L | – | > 23.8 mg/L | – | –
9 | C[n+]1c2c(cc3ccccc31)Cc1ccccc1-2.[I-] | > 20 mg/L | – | > 20 mg/L | – | > 20 mg/L | – | > 20 mg/L | – | – | – | – | –
10 | C[n+]1cccc2sc3ccc([N+](=O)[O-])cc3c21.[I-] | > 20 mg/L | 0.46 mg/L | > 20 mg/L | 0.4 mg/L | > 20 mg/L | > 40 mg/L | > 20 mg/L | – | – | > 23.8 mg/L | – | –
11 | C[C@@H]1[C@H](O)[C@@H](C)/C=C/C=C/C=C/C=C/C=C/C=C/C=C/[C@H](O[C@@H]2O[C@H](C)[C@@H](O)[C@H](N)[C@@H]2O)C[C@@H]2O[C@](O)(C[C@@H](O)C[C@@H](O)[C@H](O)CC[C@@H](O)C[C@@H](O)CC(=O)O[C@H]1C)C[C@H](O)[C@H]2C(=O)O [AMPHOTERICIN B] | – | – | 0.95 mg/L (≈ 1.03 µM) | – | – | – | 0.25 mg/L (≈ 0.271 µM) | 0.85 mg/L (≈ 0.92 µM) | – | – | – | –
12 | C[C@@H]1CC[C@H]2[C@@H](C)C(=O)O[C@@H]3O[C@@]4(C)CC[C@@H]1[C@]32OO4 [ARTEMISININ] | – | 0.02 mg/L (≈ 0.0708 µM) | – | 0.02 mg/L (≈ 0.0708 µM) | – | – | – | – | – | > 4.7 mg/L | – | –
13 | C[n+]1c2ccc(Cl)cc2cc2sc3ccccc3c21.[I-] | > 20 mg/L | 2.8 mg/L | 15 mg/L | 4 mg/L | 4 mg/L | 0.42 mg/L | 2 mg/L | – | – | > 23.8 mg/L | – | –

The next lines start with results.

Row | IC50 [1] | IC50 (Plasmodium falciparum [2]) | MIC (Cryptococcus neoformans) | IC50 [3] | MIC (Aspergillus fumigatus) | IC50 (Leishmania donovani) | MIC (Candida albicans) | IC50 (Aspergillus fumigatus) | IC50 (Cryptococcus neoformans) | SMILES | IC50 (Vero) | Activity (Plasmodium falciparum [4]) | Activity (Plasmodium falciparum [5])
14 | 1.5 mg/L | 0.22 mg/L | 20 mg/L | 0.27 mg/L | 20 mg/L | 1.2 mg/L | > 20 mg/L | – | – | [I-].c1ccc(CCCCC[n+]2cccc3sc4ccccc4c32)cc1 | 20 mg/L | – | –
15 | > 20 mg/L | 0.74 mg/L | – | 0.74 mg/L | 20 mg/L | 0.6 mg/L | > 20 mg/L | – | 8 mg/L | COc1ccc2c(c1)cc1sc3ccccc3c1[n+]2C.[I-] | > 23.8 mg/L | – | –
16 | > 20 mg/L | – | > 20 mg/L | – | 20 mg/L | 2.6 mg/L | > 20 mg/L | – | – | C[n+]1c2ccc(C#N)cc2cc2sc3ccccc3c21.[I-] | > 23.8 mg/L | inactive | inactive
17 | – | – | – | – | – | 0.7 mg/L (≈ 2.06 µM) | – | – | – | N=C(N)c1ccc(OCCCCCOc2ccc(C(=N)N)cc2)cc1 [PENTAMIDINE] | – | – | –
18 | – | – | – | 0.02 mg/L (≈ 0.0625 µM) | – | – | – | – | – | CCN(CC)CCCC(C)Nc1ccnc2cc(Cl)ccc12 (centres undefined) [CHLOROQUINE] | > 4.7 mg/L | – | –
19 | 15 mg/L | 0.35 mg/L | – | 0.18 mg/L | > 20 mg/L | 0.23 mg/L | 2 mg/L | – | – | C[n+]1c2ccccc2cc2[nH]c3ccccc3c21.[I-] [CRYPTOLEPTINE IODIDE] | 3.2 mg/L | – | –
